In data set [1] the test system is MT4. Put plainly: Cytotoxicity against human MT4 cells after 3 days by XTT assay. In kind it is cell-based. The note with it: mt4, 72 h. The procedure, abridged: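 MT4 cells (5 × 10⁴/well) exposed to graded compound concentrations at 37 °C for 3 days. CCK-8 reagent then added, with a further 4 h at 37 °C for XTT formazan colour development. Absorbance read at 450 nm to give CC₅₀. Each compound run in triplicate.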

In data set [2] the target is Human immunodeficiency virus type 1 reverse transcriptase (Human immunodeficiency virus 1, UniProt Q72547). Put plainly: Inhibition of HIV1 reverse transcriptase using poly(ra)/oligo(dT)15 homopolymer template as substrate after 1 hr.
For data set [3], the system named is Human immunodeficiency virus 1. Put plainly: Antiviral activity against HIV1 SF33 infected in human MT4 cells assessed as inhibition of viral p24 antigen production after 7 days by ELISA. Type of data set: functional, organism-based. The note with it: Human immunodeficiency virus 1, SF33, MT4, 168 h. A digest of the protocol:
(§1)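 MT4 cells (4 × 10⁴/well) were infected with 200 TCID₅₀ of HIV-1 and incubated 2 h at 37 °C. Compounds were then added at serial dilutions. Each compound was run in triplicate, reported as mean SD.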

The subject of data set [4] is Human immunodeficiency virus 1. Put plainly: Antiviral activity against NNRTI-resistant HIV1 A17 expressing reverse transcriptase K103N and Y181C mutant infected in human MT4 cells assessed as inhibition of viral p24 antigen production after 7 days by ELISA. Type of data set: functional, organism-based. The note with it: Human immunodeficiency virus 1, A17, MT4, 168 h. A digest of the protocol:
as §1

A short description of data set [5]: Selectivity index, ratio of CC50 for human MT4 cells to EC50 for NNRTI-resistant HIV1 A17 expressing reverse transcriptase K103N and Y181C mutant. In kind it is toxicity, cell-based. The note with it: read-out: Ratio CC50/EC50. The procedure, abridged:
(§2)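 SI is CC₅₀ in MT4 cells over EC₅₀ for each strain. For CC₅₀, MT4 cells (5 × 10⁴/well) were exposed to graded compound concentrations for 3 days at 37 °C, then given CCK-8/XTT for 4 h at 37 °C and read at 450 nm absorbance. Assays were run in triplicate.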

A short description of data set [6]: Selectivity index, ratio of CC50 for human MT4 cells to EC50 for HIV1 SF33. Type of data set: toxicity, cell-based. The note with it: read-out: Ratio CC50/EC50. The procedure, abridged:
as §2

In data set [7] the test system is Human immunodeficiency virus 1. Briefly: Ratio of nevirapine EC50 to compound EC50 for HIV1 SF33. In kind it is functional.

Compound `CCOCn1c(Cc2ccccc2)c(Br)c(=O)[nH]c1=O` gave a cytotoxic concentration (CC50) in data set [1] of 155000 nM. In data set [2], this compound registered an IC50 of 1820 nM. The values for the EC50 in data set [3] and in data set [4] were 2070 nM and over 10000 nM, respectively. The selectivity ratio was under 15.5 in data set [5] and 75 in data set [6].
In data set [1], `Cc1ccnc2c1NC(=O)c1cccnc1N2C1CC1` [NEVIRAPINE] registered a CC50 of 325000 nM. Also, the EC50 in data set [3] is 68 nM; in data set [4] it was over 10000 nM.
On to `CCOCn1c(Cc2cc(C)cc(C)c2)c(Br)c(=O)[nH]c1=O`, for which half-maximal inhibition in data set [2] (IC50) was put at 210 nM.
Regarding `Cc1cc(C)cc(Cc2c(N(C)C)c(=O)[nH]c(=O)n2COCc2ccccc2)c1`, in data set [1], half-maximal cytotoxicity (CC50) was put at 55800 nM. Besides, the IC50 in data set [2] stood at 21 nM. Also, the EC50 in data set [3] is 14 nM; in data set [4], 2200 nM. In addition, the selectivity ratio stood at 25 in data set [5] and 5200 in data set [6]. Besides, the “Ratio EC50” value in data set [7] came out at 46.
In turn, `CCOCn1c(Cc2ccccc2)c(N(C)C)c(=O)[nH]c1=O` registered a CC50 in data set [1] of 166000 nM. The IC50 in data set [2] worked out at 162 nM. The EC50 in data set [3] was 614 nM; in data set [4], over 10000 nM. Moreover, the selectivity ratio is under 16.6 in data set [5] and 270 in data set [6].
Turning to `O=c1[nH]c(=O)n(COCc2ccccc2)c(Cc2cc(F)cc(F)c2)c1I`, the CC50 in data set [1] is 121000 nM. In data set [2], this compound registered an IC50 of 15 nM. The EC50 was found to be 6 nM in data set [3] and 2540 nM in data set [4]. Further, the selectivity ratio stood at 48 in data set [5] and 20200 in data set [6]. Also, in data set [7], the “Ratio EC50” value was determined as 46.
Compound `CCOCn1c(Cc2cc(C)cc(C)c2)c(I)c(=O)[nH]c1=O` displayed a CC50 in data set [1] of 142000 nM. This compound had an IC50 in data set [2] of 110 nM. Further, the figures for the EC50 in data set [3] and in data set [4] were 6 nM and 637 nM, respectively. Besides, the figures for the selectivity ratio in data set [5] and in data set [6] were 222 and 23700, respectively.
In the case of `Cc1cc(C)cc(Cc2c(Br)c(N)nc(=O)n2COCc2ccccc2)c1`, it took 16300 nM to reach half-maximal inhibition in data set [2] (IC50).
Turning to `Cc1cc(C)cc(Cc2c(Br)c(=O)[nH]c(=O)n2COCc2ccccc2)c1`, in data set [1], it took 152000 nM to reach half-maximal cytotoxicity (CC50). This compound also yielded an IC50 in data set [2] of 43 nM. The EC50 came out at 9 nM in data set [3] and 601 nM in data set [4]. For the same compound, the results for the selectivity ratio in data set [5] and in data set [6] were 253 and 16900, respectively.
Consider `CC(C)c1c(Cc2ccccc2)n(COCc2ccccc2)c(=O)[nH]c1=O`, for which the CC50 in data set [1] amounted to 84600 nM. Further, 20 nM corresponded to half-maximal inhibition in data set [2] (IC50). Further, the EC50 was 22 nM in data set [3] and over 10000 nM in data set [4]. Moreover, the selectivity ratio in data set [5] is under 6.6; in data set [6] it was 3840.
For `CCOCn1c(Cc2cc(F)cc(F)c2)c(I)c(=O)[nH]c1=O`, half-maximal cytotoxicity in data set [1] (CC50) was put at 300000 nM. The IC50 in data set [2] is 11800 nM. Also, the EC50 in data set [3] was 537 nM; in data set [4], over 10000 nM. Moreover, the selectivity ratio in data set [5] was under 30; in data set [6], 559.
Regarding `CN(C)c1c(Cc2ccccc2)n(COCc2ccccc2)c(=O)[nH]c1=O`, the CC50 in data set [1] turned out to be 91800 nM. The compound also registered an IC50 in data set [2] of 12 nM. Also, the EC50 is 345 nM in data set [3] and over 10000 nM in data set [4]. Also, the selectivity ratio in data set [5] was under 9; in data set [6], 264.
As for `Cc1cc(C)cc(Cc2c(I)c(N)nc(=O)n2COCc2ccccc2)c1`, it took 7220 nM to reach half-maximal inhibition in data set [2] (IC50).
On the same count and under the same terms, the value for `CCOCn1c(Cc2ccccc2)c(I)c(=O)[nH]c1=O` was 114 nM.
In turn, `Cc1cc(C)cc(Cc2c(I)c(=O)[nH]c(=O)n2COCc2ccccc2)c1` gave a CC50 in data set [1] of 98300 nM. In data set [2], this compound returned an IC50 of 3 nM. Moreover, the EC50 in data set [3] is 2 nM; in data set [4], 91 nM. Further, the selectivity ratio in data set [5] amounted to 1080; in data set [6], 38200. Moreover, the Ratio EC50 in data set [7] was 325.
`O=c1[nH]c(=O)n(COCc2ccccc2)c(Cc2ccccc2)c1Br`: in data set [1], the CC50 came to 67400 nM. This compound also displayed an IC50 in data set [2] of 1520 nM. Moreover, the figures for the EC50 in data set [3] and in data set [4] were 1720 nM and over 10000 nM, respectively. Moreover, the selectivity ratio is under 6.7 in data set [5] and 39 in data set [6].
In turn, `CCOCn1c(Cc2cc(C)cc(C)c2)c(N(C)C)c(=O)[nH]c1=O` came in with an IC50 in data set [2] of 39 nM.
`O=c1[nH]c(=O)n(COCc2ccccc2)c(Cc2ccccc2)c1I`: the CC50 in data set [1] was 74800 nM. The compound also registered an IC50 in data set [2] of 10 nM. Also, the EC50 was 45 nM in data set [3] and over 10000 nM in data set [4]. For the same compound, the figures for the selectivity ratio in data set [5] and in data set [6] were under 7 and 1660, respectively.

Values taken from ChEMBL document CHEMBL2040821, “Design, synthesis, and biological evaluation of 1-[(2-benzyloxyl/alkoxyl)methyl]-5-halo-6-aryluracils as potent HIV-1 non-nucleoside reverse transcriptase inhibitors with an improved drug resistance profile” (J Med Chem, 2012).
